Assay results published in PMC11316633 (European journal of medicinal chemistry, 2024).

Assays:
CDK7/Cyclin H/MNAT1 = CDK7/Cyclin H/MNAT1 (Homo sapiens, UniProt P50613); test: Adapta Eu kinase assay; format: biochemical
In short: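 CDK7/Cyclin H/MNAT1 complex tested by an outside contract service in Adapta Eu format, with ATP at its Km concentration.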

CDK7 [1] = target: T1, CDK7 (Homo sapiens, UniProt P50613); test: Immunoblot analysis of CDK7 degradation in Jurkat cells; format: cell-based
In short: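 Jurkat cells received test compound at 0.1 or 1 μM for 16 h, 0.1 μM for 0.5–24 h, or a concentration series for 6 h. Other arms were pretreated 2 h with MG132, MLN-4924, parent CDK7 inhibitor or VHL ligand, or used VHL-knockout Jurkat (6 h). Blots: RIPA lysis, 4–20% SDS-PAGE, nitrocellulose, anti-CDK7 1:1000, β-actin 1:5000, IRDye secondaries. Mean ± SEM of three biological replicates.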

Jurkat cells = test: CellTiter-Glo proliferation assay, Jurkat; format: cell-based, human; conditions: 72h
In short: (§1)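 Cells were grown in RPMI 1640 with 10% heat-inactivated FBS and penicillin/streptomycin at 37 °C and 5% CO2, and tested mycoplasma-negative. They were seeded at 10^4/ml and treated in triplicate. Compounds were dispensed by robot from 10 mM or 1 mM stocks, with DMSO equalised across wells. A non-degrading analogue and the parent inhibitor served as controls. After 72 h, CellTiter-Glo was added for 10–15 min at room temperature and luminescence was read.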

SUDHL5 cells = test: CellTiter-Glo proliferation assay, SUDHL5; format: cell-based; conditions: SUDHL5, 72h
In short: as §1

Molt4 cells = test: CellTiter-Glo proliferation assay, Molt4; format: cell-based; conditions: Molt4, 72h
In short: as §1

A549 cells = test: CellTiter-Glo proliferation assay, A549; format: cell-based; conditions: A549, 72h
In short: as §1

OVCAR3 cells = test: CellTiter-Glo proliferation assay, OVCAR3; format: cell-based; conditions: OVCAR3, 72h
In short: as §1

CDK7 [2] = target: T1, CDK7; test: Immunoblot analysis of CDK7 degradation in different cell lines; format: cell-based; conditions: 6 h
In short: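 Cell lines grown in RPMI 1640/10% FBS were exposed to test compound for 6 h. Lysis was in ice-cold RIPA (pH 7.4) with protease/phosphatase inhibitors, with BCA-equalised loading. Proteins were run on 4–20% SDS-PAGE and transferred to nitrocellulose. Blots were probed overnight at 4 °C with anti-CDK7 1:1000 and β-actin 1:5000, then with IRDye secondaries for 1 h at room temperature, and scanned by infrared imaging.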

[3] = system: CDK1, 2, 4, 5, 6, 8 and 9; test: Western blotting analysis of other CDKs in Jurkat cells; format: cell-based, human; conditions: 0.1 to 0.5 μM, 6 hours
In short: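 Jurkat cells were exposed to test compound at 0.1–0.5 μM for 6 h. Lysis was in ice-cold RIPA (pH 7.4) with protease and phosphatase inhibitors, with BCA protein quantitation. Samples were boiled 10 min at 95 °C, run on 4–20% SDS-PAGE, and transferred to nitrocellulose. Primary antibodies were applied overnight at 4 °C, then IRDye secondaries for 1 h at room temperature, with infrared detection.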

OVCAR3 cells proteome = test: Multiplexed quantitative mass-spectrometry-based proteomics in OVCAR3 cells; format: cell-based, human; conditions: OVCAR3, 0.1 μM, 6 h
In short: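 OVCAR3 cells in triplicate plates adhered 24 h, then received 0.1 μM test compound or DMSO for 6 h. Lysis was in 2% SDS buffer, followed by 5 mM DTT (37 °C, 1 h) and 15 mM iodoacetamide. Lys-C then trypsin (each 1:75) digested the samples. 150 μg per sample was TMT18-labelled, fractionated at pH 8, and quantified by SPS-MS3 on an Orbitrap. Target-decoy SEQUEST search; peptides with TMT sum >200 and isolation specificity >0.7 kept.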

MAT1 = test: Western blotting analysis of MAT1 in OVCAR3 and Jurkat cells; format: cell-based; conditions: Western blot, 6 h
In short: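 OVCAR3 and Jurkat cells were exposed to test compound for 6 h. RIPA lysates were BCA-equalised, resolved on 4–20% SDS-PAGE, and transferred to nitrocellulose. Blots were probed overnight at 4 °C for MAT1, Cyclin H and CDK7 (each 1:1000) plus β-actin (1:5000), then with IRDye secondaries for 1 h at room temperature, and imaged by infrared scanning.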

LONRF2 = test: Western blot of LONRF2; format: cell-based; conditions: 0.1 to 5 μM
In short: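 Immunoblot with anti-LONRF2 1:1000 overnight at 4 °C and β-actin 1:5000 as loading control. RIPA lysates with protease/phosphatase inhibitors were BCA-equalised, run on 4–20% SDS-PAGE, and transferred to nitrocellulose. IRDye secondaries were applied for 1 h at room temperature, followed by infrared scanning.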

[4] = Mouse pharmacokinetic study; format: in vivo, mice
[5] = Tolerability during mouse PK study; format: in vivo; conditions: mice
[6] = Jurkat cells, 0.1 μM or 1 μM, 16 h, Western blot

T1 sequence (P50613 2-346 limits assumed): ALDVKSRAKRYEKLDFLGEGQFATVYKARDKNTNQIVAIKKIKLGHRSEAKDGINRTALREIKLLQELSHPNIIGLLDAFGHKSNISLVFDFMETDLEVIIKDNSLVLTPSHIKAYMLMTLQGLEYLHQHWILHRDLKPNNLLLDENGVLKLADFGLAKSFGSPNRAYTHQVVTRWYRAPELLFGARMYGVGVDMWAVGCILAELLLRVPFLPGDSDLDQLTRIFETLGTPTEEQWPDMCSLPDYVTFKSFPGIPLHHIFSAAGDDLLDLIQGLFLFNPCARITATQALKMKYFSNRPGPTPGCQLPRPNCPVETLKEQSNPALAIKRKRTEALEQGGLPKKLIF
T1 sequence (P51946 whole entry partner): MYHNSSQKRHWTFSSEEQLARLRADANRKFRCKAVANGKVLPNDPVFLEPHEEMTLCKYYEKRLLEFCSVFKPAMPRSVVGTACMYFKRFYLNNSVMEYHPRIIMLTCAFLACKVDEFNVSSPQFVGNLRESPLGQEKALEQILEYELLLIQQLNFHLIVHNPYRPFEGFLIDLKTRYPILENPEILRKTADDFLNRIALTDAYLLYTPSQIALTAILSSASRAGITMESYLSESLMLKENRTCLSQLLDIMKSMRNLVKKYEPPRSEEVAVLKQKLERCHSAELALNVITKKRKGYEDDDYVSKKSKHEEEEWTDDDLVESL
T1 sequence (P51948 whole entry partner): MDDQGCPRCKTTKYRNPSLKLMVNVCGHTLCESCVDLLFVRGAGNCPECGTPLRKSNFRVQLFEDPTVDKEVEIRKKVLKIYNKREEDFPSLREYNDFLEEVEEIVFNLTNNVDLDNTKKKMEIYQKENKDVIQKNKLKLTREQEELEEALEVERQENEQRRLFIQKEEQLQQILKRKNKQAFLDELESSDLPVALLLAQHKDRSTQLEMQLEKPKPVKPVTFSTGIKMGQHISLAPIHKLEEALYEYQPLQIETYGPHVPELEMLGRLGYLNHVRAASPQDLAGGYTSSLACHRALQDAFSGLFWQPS
Sequence of CDK7/Cyclin H/MNAT1 (P50613 whole entry): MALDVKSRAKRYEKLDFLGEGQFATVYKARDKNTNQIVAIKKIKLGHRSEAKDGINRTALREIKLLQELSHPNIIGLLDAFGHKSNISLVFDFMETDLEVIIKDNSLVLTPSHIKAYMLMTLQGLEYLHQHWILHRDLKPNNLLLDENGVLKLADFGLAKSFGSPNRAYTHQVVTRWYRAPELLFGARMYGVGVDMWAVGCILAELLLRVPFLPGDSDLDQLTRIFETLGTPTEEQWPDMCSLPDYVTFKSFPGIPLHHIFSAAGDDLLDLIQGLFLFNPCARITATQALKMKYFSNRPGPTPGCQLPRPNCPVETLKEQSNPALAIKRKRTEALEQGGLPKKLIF
Sequence of CDK7/Cyclin H/MNAT1 (P51946 whole entry partner): as the sequence (P51946 whole entry partner) above
Sequence of CDK7/Cyclin H/MNAT1 (P51948 whole entry partner): as the sequence (P51948 whole entry partner) above

Cc1ncsc1-c1ccc([C@H](C)NC(=O)[C@@H]2C[C@H](O)CN2C(=O)[C@@H](NC(=O)CCCC#Cc2ccc(C(=O)Nc3n[nH]c4c3CN(C(=O)N[C@H](CN(C)C)c3ccccc3)C4(C)C)cc2)C(C)(C)C)cc1 [Compound 17-Neg, N-((S)-2-(dimethylamino)-1-phenylethyl)-3-(4-(6-(((S)-1-((2S,4S)-4-hydroxy-2-(((S)-1-(4-(4-methylthiazol-5-yl)phenyl)ethyl)carbamoyl)pyrrolidin-1-yl)-3,3-dimethyl-1-oxobutan-2-yl)amino)-6-oxohex-1-yn-1-yl)benzamido)-6,6-dimethyl-4,6-dihydropyrrolo[3,4-c]pyrazole-5(1H)-carboxamide]
IC50 (CDK7/Cyclin H/MNAT1): 21.1 nM | level of CDK7 protein (CDK7 [1]; Jurkat cells, 6 h, negative control): fails to reduce the level of CDK7 protein | anti-proliferative effect (in words) (Jurkat cells): much weaker anti-proliferative effect | antiproliferative effect (in words) (SUDHL5 cells): much weaker antiproliferative effect | antiproliferative effect (in words) (Molt4 cells): much weaker antiproliferative effect | antiproliferative effect (in words) (A549 cells): much weaker antiproliferative effect | antiproliferative effect (in words) (OVCAR3 cells): much weaker antiproliferative effect

Cc1ncsc1-c1ccc([C@H](C)NC(=O)[C@@H]2C[C@@H](O)CN2C(=O)[C@@H](NC(=O)CCCC#Cc2ccc(C(=O)Nc3n[nH]c4c3CN(C(=O)N[C@H](CN(C)C)c3ccccc3)C4(C)C)cc2)C(C)(C)C)cc1 [Compound 17, N-((S)-2-(dimethylamino)-1-phenylethyl)-3-(4-(6-(((S)-1-((2S,4R)-4-hydroxy-2-(((S)-1-(4-(4-methylthiazol-5-yl)phenyl)ethyl)carbamoyl)pyrrolidin-1-yl)-3,3-dimethyl-1-oxobutan-2-yl)amino)-6-oxohex-1-yn-1-yl)benzamido)-6,6-dimethyl-4,6-dihydropyrrolo[3,4-c]pyrazole-5(1H)-carboxamide]
CDK7 degradation (in words) (CDK7 [1]; [6]): most effective degrader for CDK7 | reduction in CDK7 protein (CDK7 [1]; [6]): up to 95% | time at which degradation of CDK7 was observable (CDK7 [1]; Jurkat cells, 0.1 μM, time course up to 24 hours): ≤ 0.5 h | CDK7 degradation after pretreatment with MG132 or MLN-4924 (CDK7 [1]; Jurkat cells, 2 h pretreatment, then 17 for 6 h): rescued CDK7 degradation | hook effect (CDK7 [1]; Jurkat cells, 6 h, up to 5 μM): no hook effect was observed | CDK7 degradation, concentration dependence (CDK7 [1]; Jurkat cells, different concentrations, 6 h): efficiently induced CDK7 degradation in a dose-dependent manner | CDK7 degradation in cells lacking VHL (CDK7 [1]; VHL-knockout Jurkat cells vs wild-type, 6 h): completely abrogated | CDK7 degradation (CDK7 [2]; A549 lung adenocarcinoma cell line): Robust degradation | CDK7 degradation (CDK7 [2]; Molt4 T lymphoblast cell line): Robust degradation | CDK7 degradation (CDK7 [2]; OVCAR3 ovarian adenocarcinoma cell line): Robust degradation | CDK7 degradation (CDK7 [2]; SUDHL5 B-cell lymphoma cell line): Robust degradation | protein levels of other CDK family members [3]: barely affected the protein levels | CDK7 abundance (proteomics) (OVCAR3 cells proteome): significantly downregulated | Cyclin H abundance (proteomics) (OVCAR3 cells proteome): significantly downregulated | number of significantly changed proteins (OVCAR3 cells proteome; 6538 proteins identified, 1.75-fold cutoff, p-value < 0.001, vs DMSO): only three significantly changed proteins were identified | MAT1 protein level (MAT1): dose-dependent downregulation | LONRF2 degradation (LONRF2): did not observed LONRF2 degradation | antiproliferative effect (in words) (OVCAR3 cells): efficacies comparable to its parental compound YKL-5–167 | concentration at 6 h ([4]; male, CD1, mouse, plasma, ip, 10 mg/kg): 1490 nM | clearance ([4]; mice, IV 3 mg/kg and IP 10 mg/kg): low clearance | maximum plasma concentration ([4]; mice, single IP injection, 10 mg/kg): 3.39 µM | clinical signs ([5]; during the PK study): no clinical signs were observed | tolerability ([5]; single dose IV 3 mg/kg or IP 10 mg/kg): well tolerated
